Holding throughout (assay type): functional
Test [1] relates to Staphylococcus epidermidis. Briefly: Antibacterial activity against methicillin-resistant Staphylococcus epidermidis isolate CAN-ICU 61589 after 18 hrs by microtiter dilution assay. As to conditions: isolate CAN-ICU 61589, 18 h. The procedure, abridged: (§1)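 Broth microdilution following CLSI guidelines. An overnight culture was adjusted to 0.5 McFarland in saline, then diluted 1:50 in Mueller-Hinton broth. This inoculum was added in equal volume to 2-fold serial dilutions of agent in MHB and incubated 18 h at 37 °C. MIC was the lowest concentration with no visible growth.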

For test [2], the system named is Enterobacter cloacae. Briefly: Potentiation of rifampicin-induced antibacterial activity against multidrug-resistant Enterobacter cloacae 117029 at 4 ug/ml after 18 hrs by checkerboard assay. In a few lines:
(§2)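 Checkerboard in Mueller-Hinton broth: antibiotic serially diluted along one axis and adjuvant along the other (10 × 7 matrix). Inoculum from a 0.5 McFarland saline suspension diluted 1:50 in MHB; 18 h at 37 °C, then plate read. MIC is the lowest concentration with no growth. FIC of each agent is its concentration in a no-growth well divided by its MIC alone; FIC index is the sum of both. FIC index ≤0.5 counts as synergy.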

Test [3] has as its system Staphylococcus epidermidis. The test can be described thus: Antibacterial activity against methicillin-susceptible Staphylococcus epidermidis isolate CANWARD-2008 81388 after 18 hrs by microtiter dilution assay. As to conditions: isolate CANWARD-2008 81388, 18 h. The procedure, abridged:
as §1

Test [4] relates to Acinetobacter baumannii. Briefly: Potentiation of rifampicin-induced antibacterial activity against multidrug-resistant Acinetobacter baumannii 110193 at 4 ug/ml after 18 hrs by checkerboard assay. In a few lines: as §2
Test [5] concerns Pseudomonas aeruginosa. The test can be described thus: Synergistic antibacterial activity against Pseudomonas aeruginosa PAO1 after 18 hrs in presence of minocycline by checkerboard assay. As to conditions: PAO1, 18 h. The procedure, abridged: (§3)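 Checkerboard in MHB: antibiotic diluted along one axis and adjuvant along the other (10 × 7 matrix). Inoculum was a 1:50 dilution in MHB of a 0.5 McFarland saline suspension; incubated 18 h at 37 °C. Each FIC = concentration in the no-growth well divided by the MIC alone; FIC index = sum of both FICs. ≤0.5 synergy, 0.5–4 no interaction, ≥4 antagonism.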

The subject of test [6] is Acinetobacter baumannii. Briefly: Synergistic antibacterial activity against multidrug-resistant Acinetobacter baumannii AB030 after 18 hrs in presence of minocycline by checkerboard assay. As to conditions: AB030, 18 h. In a few lines:
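Checkerboard in MHB with a 10 × 7 matrix: antibiotic serially diluted along one axis, adjuvant along the other. Inoculum was a 1:50 dilution of a 0.5 McFarland suspension, incubated 18 h at 37 °C and read on a plate reader. Each FIC is the concentration in a no-growth well divided by the MIC alone; FIC index is their sum, with ≤0.5 taken as synergy.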

The subject of a further test is Escherichia coli. The test can be described thus: Antibacterial activity against gentamicin-resistant Escherichia coli isolate CAN-ICU 61714 after 18 hrs by microtiter dilution assay. As to conditions: isolate CAN-ICU 61714, 18 h. In a few lines: as §1
For test [7], the system named is Acinetobacter baumannii. The test can be described thus: Potentiation of minocycline-induced antibacterial activity against multidrug-resistant Acinetobacter baumannii 110193 at 4 ug/ml after 18 hrs by checkerboard assay. The procedure, abridged:
as §2

For test [8], the system named is Pseudomonas aeruginosa. Briefly: Potentiation of minocycline-induced antibacterial activity against multidrug/extremely drug-resistant/colistin-susceptible Pseudomonas aeruginosa isolate P264-104354 assessed as fold reduction in minocycline MIC at 4 ug/ml after 18 hrs by checkerboard assay relative to control. The procedure, abridged: (§4)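 Checkerboard in Mueller-Hinton broth, 10 × 7 matrix, with the adjuvant held at 4 µg/mL. Inoculum from a 0.5 McFarland suspension diluted 1:50; 18 h at 37 °C. Antibiotic MIC (lowest concentration with no growth) with adjuvant is compared with the antibiotic MIC alone, giving a fold reduction.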

For test [9], the system named is Pseudomonas aeruginosa. The test can be described thus: Potentiation of amikacin-induced antibacterial activity against Pseudomonas aeruginosa PAO1 at 4 ug/ml after 18 hrs by checkerboard assay. The procedure, abridged: as §2
The subject of a further test is Enterococcus faecium. Briefly: Antibacterial activity against Enterococcus faecium ATCC 27270 after 18 hrs by microtiter dilution assay. As to conditions: ATCC 27270, 18 h. In a few lines:
(§5)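 Broth microdilution per CLSI. Overnight culture adjusted to 0.5 McFarland in saline, diluted 1:50 in Mueller-Hinton broth, and added to an equal volume of 2-fold serial compound dilutions in MHB. Incubated 18 h at 37 °C. MIC taken as the lowest concentration with no visible growth.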

The subject of test [10] is Pseudomonas aeruginosa. Briefly: Potentiation of minocycline-induced antibacterial activity against multidrug/extremely drug-resistant/colistin-susceptible Pseudomonas aeruginosa isolate P262-101856 assessed as fold reduction in minocycline MIC at 4 ug/ml after 18 hrs by checkerboard assay relative to control. The procedure, abridged: as §4
The subject of test [11] is Pseudomonas aeruginosa. The test can be described thus: Potentiation of ceftazidime-induced antibacterial activity against Pseudomonas aeruginosa PAO1 at 4 ug/ml after 18 hrs by checkerboard assay. The procedure, abridged:
as §2

The subject of test [12] is Pseudomonas aeruginosa. Briefly: Bactericidal activity against Pseudomonas aeruginosa PAO1 at 0.125 times antibacterial MIC after 6 hrs.
Test [13] relates to Pseudomonas aeruginosa. Briefly: Antibacterial activity against multidrug/extremely drug-resistant/colistin-susceptible Pseudomonas aeruginosa isolate 101885 after 18 hrs by microtiter dilution assay. Conditions: isolate 101885, 18 h. In a few lines: as §1
The subject of test [14] is Pseudomonas aeruginosa. Briefly: Potentiation of minocycline-induced antibacterial activity against Pseudomonas aeruginosa PAO1 at 4 ug/ml after 18 hrs by checkerboard assay. In a few lines: as §2
In test [15] the test system is Pseudomonas aeruginosa. The test can be described thus: Potentiation of chloramphenicol-induced antibacterial activity against Pseudomonas aeruginosa PAO1 at 4 ug/ml after 18 hrs by checkerboard assay. In a few lines:
as §2

Test [16] concerns Pseudomonas aeruginosa. Briefly: Potentiation of rifampicin-induced antibacterial activity against multidrug/extremely drug-resistant/colistin-susceptible Pseudomonas aeruginosa isolate P262-101856 at 4 ug/ml after 18 hrs by checkerboard assay. The procedure, abridged:
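Checkerboard broth microdilution in MHB: antibiotic serially diluted along one axis, adjuvant along the other (10 × 7 matrix). Inoculum from 0.5 McFarland saline suspension diluted 1:50 in MHB; 18 h at 37 °C. MIC taken as lowest concentration with no growth. FIC per agent = combination MIC/MIC alone; FIC index = sum (≤0.5 synergy).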

Test [17] concerns Enterobacter cloacae. The test can be described thus: Antibacterial activity against multidrug-resistant Enterobacter cloacae 117029 after 18 hrs by microtiter dilution assay. As to conditions: Enterobacter cloacae, 117029, 18 h. In a few lines: as §1
The test system of test [18] is Pseudomonas aeruginosa. Briefly: Potentiation of rifampicin-induced bactericidal activity against Pseudomonas aeruginosa PAO1 at 0.125 times antibacterial MIC after 90 mins. The procedure, abridged: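 Combination time-kill in PAO1 (LB, 37 °C). Aliquots taken at 0–360 min, serially diluted in PBS, plated on LB agar, and CFU counted after 20 h at 37 °C.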
The subject of another test is Streptococcus pneumoniae. The test can be described thus: Antibacterial activity against Streptococcus pneumoniae ATCC 49619 after 18 hrs by microtiter dilution assay. As to conditions: ATCC 49619, 18 h. In a few lines: as §5
Test [19] has as its system Pseudomonas aeruginosa. Briefly: Synergistic antibacterial activity against Pseudomonas aeruginosa PAO1 after 18 hrs in presence of ceftazidime by checkerboard assay. Conditions: PAO1, 18 h. The procedure, abridged:
as §3

Test [20] deals with Pseudomonas aeruginosa. Briefly: Synergistic antibacterial activity against Pseudomonas aeruginosa PAO1 after 18 hrs in presence of gentamicin by checkerboard assay. As to conditions: PAO1, 18 h. In a few lines: as §3
Test [21] relates to Pseudomonas aeruginosa. The test can be described thus: Potentiation of rifampicin-induced antibacterial activity against multidrug/extremely drug-resistant/colistin-susceptible Pseudomonas aeruginosa isolate P262-101856 infected in Galleria mellonella assessed as mortality at 12.5 to 37.5 mg/kg after 24 hrs relative to control. In a few lines:
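Galleria mellonella larvae (~250 mg, used within 7 days), 15 per group, injected with 10 µL XDR P262 at 1.0×10^3 CFU/mL in PBS. PBS vehicle control. Survival scored over 24 h at 37 °C.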

Activity calls are given as the source filed them. No cut-off for these calls is given here.

With `Cl.Cl.Cl.Cl.Cl.Cl.Cl.NCCCC[C@H](N)C(=O)N(CCCCCCCCCCCCO[C@@H]1[C@@H](O[C@H]2O[C@H](CO)[C@@H](O)[C@H](N)[C@H]2O)[C@H](N)C[C@H](N)[C@H]1O[C@H]1O[C@H](CN)[C@@H](O)C[C@H]1N)Cc1c2ccccc2c(Cl)c2ccccc12`, the MIC came out at 4 µg/mL in [1]; 2 µg/mL in test [3]; 1 µg/mL in the test on Pseudomonas aeruginosa [5]; 16 µg/mL in the test on Acinetobacter baumannii [6]; 32 µg/mL against Escherichia coli; 8 µg/mL in the test on Enterococcus faecium. Besides, the minimum inhibitory concentration (MIC) with Pseudomonas aeruginosa [13] stood at 16 µg/mL; in the test on Enterobacter cloacae [17], 256 µg/mL; against Streptococcus pneumoniae, 32 µg/mL; in the test on Pseudomonas aeruginosa [19], 2 µg/mL; in the test with Pseudomonas aeruginosa [20] it was 4 µg/mL. Besides, the “fractional inhibitory concentration index (FICI)” value in the test on Enterobacter cloacae [2] was 0.02; in the test on Acinetobacter baumannii [4] it was 0.095; in the test with Acinetobacter baumannii [7], 0.63; in the test on Pseudomonas aeruginosa [9] it was 1.063; in the test on Pseudomonas aeruginosa [11], 0.563; in the test with Pseudomonas aeruginosa [14] it was 0.094. For the same compound, the “fractional inhibitory concentration index (FICI)” value in the test on Pseudomonas aeruginosa [15] came out at 0.156; in the test on Pseudomonas aeruginosa [16], 0.141. Further, the “fold change (FC)” value with Pseudomonas aeruginosa [8] and in the test with Pseudomonas aeruginosa [10] was 128 each time. Besides, the result with Pseudomonas aeruginosa [12] was inactive. In addition, the result in the test with Pseudomonas aeruginosa [18] was Active. In addition, the mortality in the test with Pseudomonas aeruginosa [21] was determined as 100%.
